Experimental data from different studies.
Protocols differ between the studies behind these lines.
RPS6KA6: Ribosomal protein S6 kinase alpha-6 (RPS6KA6, Homo sapiens, UniProt Q9UK32)
RPS6KA6 N-terminal kinase domain: Ribosomal protein S6 kinase alpha-6, N-terminal kinase domain (RPS6KA6, Homo sapiens, UniProt Q9UK32)
RPS6KA6 C-terminal kinase domain: Ribosomal protein S6 kinase alpha-6, C-terminal kinase domain (RPS6KA6, Homo sapiens, UniProt Q9UK32)

With `CCN1CCC2(CC1)NC(=O)c1c(c3ccc(Cl)c(Cl)c3n1C)C2C#N` (racemic) the ΔTm was 0 °C (RPS6KA6; thermal stability; DSF; 10 µM).
For `CS(=O)(=O)CCNCc1ccc(-c2ccc3ncnc(Nc4ccc(OCc5cccc(F)c5)c(Cl)c4)c3c2)o1`, the remaining signal was 108% (RPS6KA6; cell-free assay; 0.5 µM).
`N[C@H]1CCN(c2nccc(-c3cnn4ncccc34)n2)C1` has a remaining binding of 100% (RPS6KA6 N-terminal kinase domain; binding; competition with immobilised ligand; 1 µM).
`O=C1Nc2ccc(Cl)cc2C1=Cc1cc(Cl)c(O)c(Cl)c1` has a remaining signal of 78.5% (RPS6KA6; cell-free assay; 0.5 µM).
The remaining binding of `O=C(O)[C@H]1[C@H](Cn2nnc3ccccc3c2=O)CC[C@@H]1C(=O)c1ccc(OCCC2CCOCC2)cc1` is reported as 86% (RPS6KA6 N-terminal kinase domain; cell-free assay; competition with immobilised ligand; 1 µM).
`CC1(C)NC(=O)c2[nH]c3c(Cl)c(Cl)ccc3c2C1C#N` (centres unmarked) has a ΔTm of 2.2 °C (RPS6KA6; thermal stability; DSF; 10 µM).
`CCN(CC)CCNC(=O)c1c(C)[nH]c(/C=C2\C(=O)Nc3ccc(F)cc32)c1C` has a remaining signal of 17.5% (RPS6KA6; cell-free assay; 0.5 µM).
With `O=C(Nc1cnn(-c2csc(C(=O)NC3COC3)c2)c1)Nc1c(F)cccc1Cl` the remaining activity was 92.2% (RPS6KA6; enzyme activity; inhibitor; 5 µM).
For `CCCS(=O)(=O)Nc1ccc(F)c(C(=O)c2c[nH]c3ncc(-c4ccc(Cl)cc4)cc23)c1F`, the inhibition was < 10% (RPS6KA6; enzyme activity; inhibitor; 1 µM).
The remaining signal of `Nc1ncnc2occ(-c3ccc(NC(=O)Nc4cc(C(F)(F)F)ccc4F)cc3)c12` is reported as 18% (RPS6KA6 C-terminal kinase domain; cell-free assay; inhibitor; 20 µM).
`N#CC1c2c([nH]c3c(Cl)c(Cl)ccc23)C(=O)NC12CCCCC2` (racemic) has a ΔTm of 1.6 °C (RPS6KA6; thermal stability; DSF; 10 µM).
The remaining activity of `O=C(Nc1cnn(-c2csc(C(=O)NC3COC3)c2)c1)Nc1ccccc1Cl` is reported as 107% (RPS6KA6; enzyme activity; inhibitor; 5 µM).
The remaining binding of `Cn1cc(Cl)c2c(Oc3c(F)cc(Nc4cc(Cl)nc(N)n4)cc3F)ccnc21` is reported as 100% (RPS6KA6 C-terminal kinase domain; cell-free assay; competition with immobilised ligand; 0.1 µM).
`C[C@@H]1CCN(c2nccc(-c3cnn4ncccc34)n2)C1` has a remaining binding of 66% (RPS6KA6 C-terminal kinase domain; binding; competition with immobilised ligand; 1 µM).
`Cc1ccc(Nc2nccc(N(C)c3ccc4c(C)n(C)nc4c3)n2)cc1S(N)(=O)=O` gave a remaining activity of 96.8% (RPS6KA6; enzyme activity; inhibitor; 0.5 µM).
`CC/C(=N\NC(=O)C(C)Nc1ccccc1)c1ccc(O)c(C)c1O` (centres unmarked) has an inhibition of 28.6% (RPS6KA6; enzyme activity; inhibitor; 0.1 µM).
For `c1cnn2ncc(-c3ccnc(N4CCC45COC5)n3)c2c1`, the remaining binding was 66% (RPS6KA6 C-terminal kinase domain; binding; competition with immobilised ligand; 1 µM).
`CO[C@@H](C)c1c(Nc2ccc([C@@H](N(C)C(=O)C3CCS(=O)(=O)CC3)C(F)(F)F)cc2)cnc2cc(Cl)nn12` has a remaining binding of 98% (RPS6KA6 C-terminal kinase domain; cell-free assay; competition with immobilised ligand; 1 µM).
The ΔTm of `Cn1c2c(Cl)c(Cl)ccc2c2cn[nH]c(=O)c21` is reported as 2 °C (RPS6KA6; thermal stability; DSF; 10 µM).
For `CNC(=O)c1cc(Oc2ccc(NC(=O)Nc3ccc(Cl)c(C(F)(F)F)c3)cc2)ccn1`, the inhibition was -16% (RPS6KA6; enzyme activity; inhibitor; 10 µM).
`Cc1cc(NC(=O)c2cccc3cc(-c4cccc5[nH]nc(N)c45)ccc23)ccc1F` has an activity vs control of 94% (RPS6KA6; enzyme activity; inhibitor; 0.1 µM).
With `CC(C)(C)c1nc2c(s1)c1nc(N)ncc1c1ccc(NS(=O)(=O)c3c(F)cccc3F)c(F)c12` the remaining activity was 97% (RPS6KA6; enzyme activity; inhibitor; radiometric; 1 µM).
`COc1cc(Cl)c(C(=O)N[C@@H](CN[C@H]2CC[C@@H](N)CC2)Cc2ccc(C#N)cc2)cc1-c1ccc(CN[C@H](C)c2ccc(C)cc2)o1` gave a remaining activity of 97% (RPS6KA6; enzyme activity; inhibitor; 1 µM).
`COc1cc2ncnc(Nc3ccc(Oc4ccccc4)c(C)c3C)c2cc1OC` has an inhibition of 19% (RPS6KA6; enzyme activity; inhibitor; 1 µM).
`Cc1ccc(C(=O)Nc2ccc(CN3CCN(C)CC3)c(C(F)(F)F)c2)cc1C#Cc1cnc2cccnn12` has an activity vs control of 84% (RPS6KA6; enzyme activity; inhibitor; 23.5 nM).
With `COc1ccc2c(c1)O[C@H](c1ccc(OC)c(OC)c1)C[C@@H]2NC(=O)C1(c2ccc3c(c2)OC(F)(F)O3)CC1` the remaining binding was 91% (RPS6KA6 C-terminal kinase domain; cell-free assay; competition with immobilised ligand; 1 µM).
`F[C@@H]1CCN(c2nccc(-c3cnn4ncccc34)n2)C1` gave a remaining binding of 82% (RPS6KA6 N-terminal kinase domain; binding; competition with immobilised ligand; 1 µM).
With `Cc1nccc(COC(=O)N2C[C@@H]3[C@@H](CNC(=O)c4ccc5[nH]nnc5c4)[C@@H]3C2)n1` the remaining binding was 100% (RPS6KA6 N-terminal kinase domain; cell-free assay; competition with immobilised ligand; 1 µM).
With `Oc1ccc(-c2nc(-c3ccncc3)c(-c3ccc(F)cc3)[nH]2)cc1` the remaining signal was 110% (RPS6KA6; cell-free assay; 0.5 µM).
`CO[C@H]1CC[C@H](CNc2ccc(S(=O)(=O)NC(=O)c3ccc(N4CCN(CC5=C(c6ccc(Cl)cc6)CC(C)(C)CC5)CC4)cc3Oc3cnc4[nH]ccc4c3)cc2[N+](=O)[O-])CC1` has a remaining binding of 81% (RPS6KA6 C-terminal kinase domain; cell-free assay; competition with immobilised ligand; 1 µM).
`C[C@@H]1CCN(C(=O)CC#N)C[C@@H]1N(C)c1ncnc2[nH]ccc12` gave a remaining signal of 98.1% (RPS6KA6; cell-free assay; inhibitor; 0.5 µM).
The remaining binding of `COc1ccc2cc(OCC3(C(=O)O)CN(C(=O)c4ccc(F)cc4)C3)ccc2c1` is reported as 77% (RPS6KA6 N-terminal kinase domain; cell-free assay; competition with immobilised ligand; 1 µM).
The remaining binding of `CN(CCCC(F)(F)F)c1nccc(-c2cnn3ncccc23)n1` is reported as 100% (RPS6KA6 N-terminal kinase domain; binding; competition with immobilised ligand; 1 µM).
For `C[C@H](NC(=O)c1cnc2n1[C@](C)(Cc1ccc(C#N)cc1)C(=O)N2c1cc(Cl)c(F)c(Cl)c1)C(=O)NC1(c2ccccn2)CC1`, the remaining binding was 91% (RPS6KA6 N-terminal kinase domain; cell-free assay; competition with immobilised ligand; 1 µM).
With `Cn1c2c(c3ccc(Cl)c(Cl)c31)C(C#N)C1(CCCCC1)NC2=O` (racemic) the ΔTm was 0 °C (RPS6KA6; thermal stability; DSF; 10 µM).
